Values after ≈ are worked out from the molar mass of the structure shown.
Assays:
[1] = system: Providencia rettgeri; experiment: Minimum inhibitory concentration (MIC), tested against Providencia rettgeri C24; type: functional
[2] = system: Klebsiella pneumoniae; experiment: Minimum inhibitory concentration (MIC), tested against Klebsiella pneumoniae X68; type: functional
[3] = system: Streptococcus pyogenes; experiment: Minimum inhibitory concentration (MIC), tested against Streptococcus pyogenes C203.; type: functional
[4] = Rate constant for hydrolysis at pH 9; type: ADME; conditions: buffer
How it was run: (§1)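 Constant-pH hydrolysis (pH 9 or 11) was run on a pH-stat with NaOH addition, and loss of lactam (3.6×10^-4 to 1×10^-3 M) was followed by HPLC. Ionic strength was 0.5 with KCl. A pseudo-first-order rate constant was obtained from the disappearance time course.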

[5] = Rate constant for hydrolysis at pH 11; type: ADME; conditions: buffer; how it was run: as §1
[6] = Pseudo-first-order Rate constant for hydrolysis at pH 10; type: ADME; conditions: buffer
How it was run: (§2)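 Pseudo-first-order loss of parent lactam followed by HPLC at 35 °C. Lactam was 3.6×10^-4 to 1×10^-3 M in aqueous KCl at ionic strength 0.5, with pH held by NaOH on a pH-stat. Values were measured at pH 10 directly, or at pH 9 (×10) or pH 11 (÷10), taking k_obsd as proportional to [OH−].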

[7] = Rate constant for hydrolysis at pH 10; type: ADME; conditions: buffer; how it was run: as §2

Row | MIC [1] | MIC [2] | MIC [3] | k [4] | k [5] | k [6] | k [7] | SMILES
1 | 0.06 µg/mL (≈ 0.135 µM) | 0.25 µg/mL (≈ 0.562 µM) | 0.25 µg/mL (≈ 0.562 µM) | 14.8 h⁻¹ | – | – | – | CO/N=C(\C(=O)NC1CN2CC(S(C)(=O)=O)=C(C(=O)O)N2C1=O)c1csc(N)n1 (stereo unspecified)
2 | 0.25 µg/mL (≈ 0.639 µM) | 0.5 µg/mL (≈ 1.28 µM) | 0.5 µg/mL (≈ 1.28 µM) | 17.3 h⁻¹ | – | – | – | CO/N=C(\C(=O)NC1CN2CC(C#N)=C(C(=O)O)N2C1=O)c1csc(N)n1 (stereo unspecified)
3 | > 128 µg/mL | > 128 µg/mL | > 128 µg/mL | – | 0.0111 h⁻¹ | – | – | CO/N=C(\C(=O)NC1CN2N(C1=O)C(C(=O)O)=C(C(=O)O)C2(C)C)c1csc(N)n1 (stereo unspecified)
4 | 0.25 µg/mL (≈ 0.612 µM) | 2 µg/mL (≈ 4.9 µM) | 0.5 µg/mL (≈ 1.22 µM) | 7.24 h⁻¹ | – | – | – | CO/N=C(\C(=O)NC1CN2CC(C(C)=O)=C(C(=O)O)N2C1=O)c1csc(N)n1 (stereo unspecified)
5 | – | – | – | – | – | 0.0685 h⁻¹ | – | CC1=C(C(=O)O)N2C(=O)[C@@H](NC(=O)[C@H](N)c3ccccc3)[C@H]2SC1 [CEPHALEXIN ANHYDROUS]
6 | 8 µg/mL (≈ 16.5 µM) | 32 µg/mL (≈ 65.9 µM) | 1 µg/mL (≈ 2.06 µM) | 2.33 h⁻¹ | – | – | – | CO/N=C(\C(=O)NC1CN2CC(C(=O)Nc3ccccc3)=C(C(=O)O)N2C1=O)c1csc(N)n1 (stereo unspecified)
7 | > 128 µg/mL | > 128 µg/mL | > 128 µg/mL | – | – | – | 0.146 h⁻¹ | CO/N=C(\C(=O)NC1CN2CC(c3ccccc3)=C(C(=O)O)N2C1=O)c1csc(N)n1 (stereo unspecified)
8 | 1 µg/mL (≈ 2.36 µM) | 8 µg/mL (≈ 18.9 µM) | 4 µg/mL (≈ 9.43 µM) | 4.74 h⁻¹ | – | – | – | CO/N=C(\C(=O)NC1CN2CC(C(=O)OC)=C(C(=O)O)N2C1=O)c1csc(N)n1 (stereo unspecified)
9 | 8 µg/mL (≈ 19.5 µM) | 64 µg/mL (≈ 156 µM) | 8 µg/mL (≈ 19.5 µM) | – | – | – | 0.324 h⁻¹ | CO/N=C(\C(=O)NC1CN2CC(C(=O)O)=C(C(=O)O)N2C1=O)c1csc(N)n1 (stereo unspecified)
10 | > 128 µg/mL | > 128 µg/mL | > 128 µg/mL | – | – | – | 0.19 h⁻¹ | CO/N=C(\C(=O)NC1CN2CC(c3cccs3)=C(C(=O)O)N2C1=O)c1csc(N)n1 (stereo unspecified)
11 | – | – | – | – | – | 0.944 h⁻¹ | – | N[C@@H](C(=O)N[C@@H]1C(=O)N2C(C(=O)O)=C(Cl)CS[C@H]12)c1ccccc1.O [CEFACLOR]
12 | > 128 µg/mL | > 128 µg/mL | 64 µg/mL (≈ 141 µM) | – | – | – | 0.769 h⁻¹ | CO/N=C(\C(=O)NC1CN2N(C1=O)C(C(=O)O)=C(C(=O)OC)C2(C)C)c1csc(N)n1 (stereo unspecified)
13 | – | – | – | – | – | 0.317 h⁻¹ | – | CC(=O)OCC1=C(C(=O)O)N2C(=O)[C@@H](NC(=O)Cc3cccs3)[C@H]2SC1 [CEPHALOTHIN]
14 | – | – | – | – | – | 0.248 h⁻¹ | – | CC1(C)S[C@@H]2[C@H](NC(=O)COc3ccccc3)C(=O)N2[C@H]1C(=O)O [PENICILLIN V]

Row | SMILES | MIC [1] | MIC [2] | MIC [3] | k [4] | k [5] | k [6] | k [7]
15 | C[C@H]1[C@H](NC(=O)/C(=N\OC(C)(C)C(=O)O)c2csc(N)n2)C(=O)N1S(=O)(=O)O [AZTREONAM] | – | – | – | – | – | 0.4 h⁻¹ | –
16 | CC(C)(O/N=C(\C(=O)N[C@@H]1C(=O)N2C(C(=O)[O-])=C(C[n+]3ccccc3)CS[C@H]12)c1csc(N)n1)C(=O)O [CEFTAZIDIME] | – | – | – | – | – | 1.3 h⁻¹ | –

From ChEMBL document CHEMBL1124136, “The acylating potential of gamma-lactam antibacterials: base hydrolysis of bicyclic pyrazolidinones” (J Med Chem, 1988)
